The source of these data is ChEMBL document CHEMBL4138225, “Development of novel anti-filarial agents using carbamo(dithioperoxo)thioate derivatives” (Eur J Med Chem, 2018).

Molecules are shown by their SMILES. In brackets after ≈: the same amount, converted by molar mass. Activity calls are given as the source filed them. No cut-off for these calls is given here.

Series [1] deals with Setaria cervi. Kind of series: Induction of reactive oxygen species generation in Setaria cervi microfilariae at 1 to 10 uM by NBT assay. It is filed as functional, organism-based. In a few lines:
(§1)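 Treated mf or adults pelleted at 7500 rpm, washed in PBS (50 mM, pH 7.0), then incubated in 2% NBT for 2 h at 37 °C. Washed in PBS and methanol, formazan dissolved in 2M KOH/DMSO for 10–15 min at room temperature, absorbance read at 620 nm.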

Series [2] is described as follows: Selectivity ratio of IC50 for human WI38 cells to IC50 for Setaria cervi microfilariae. The class given is toxicity. To be noted: read-out: Ratio IC50.
For series [3], the system named is Setaria cervi. As to the kind of experiment: Antifilarial activity against Setaria cervi oocytes after 24 hrs by MTT assay. The class given is functional, organism-based. For orientation: Formazan colour is commonly taken as a measure of viable cells.
The test system of series [4] is Setaria cervi. Kind of series: Antifilarial activity against Setaria cervi microfilaria forms after 24 hrs by MTT assay. The class given is functional, organism-based. Summed up: (§2)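 S. cervi mf or adults cultured in RPMI-1640 with 10% FBS, 5% CO2, 24 h with compounds dissolved in DMSO. Worms washed in PBS, ~1×10^3 put in 0.25 mg/ml MTT for 2 h at 37 °C in the dark. Formazan dissolved in DMSO, A595. Percent inhibition computed, LC50 fitted; at least four repeats, mean ± SE.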

The next series concerns WI-38. Kind of series: Cytotoxicity against human WI38 cells after 24 hrs by MTT assay. The class given is cell-based. Conditions: WI-38, 24 h. In a few lines: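 WI-38 normal human lung fibroblasts, 2.0×10^4 per well, grown 24 h, then treated 24 h at 0–50 µg/mL. MTT 0.5 mg/mL added in phenol red-free RPMI with 5% FBS, 4 h at 37 °C, 5% CO2. Formazan dissolved in DMSO, A570.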

Series [5] has as its system Setaria cervi. As to the kind of experiment: Antifilarial activity against Setaria cervi microfilariae assessed as reduction in worm movement measured every 6 hrs up to 24 hrs by microscopy. It is filed as functional, organism-based. Summed up: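 About 1×10^5 S. cervi mf per well in RPMI-1640 with 10% FBS at 5% CO2, given a dose series. Motility checked by microscope every 6 h up to 24 h and scored 4 (highly motile) down to 0 (dead). IC50 and MIC calculated from scores; three experiments in triplicate, mean ± SE.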

In series [6] the test system is Setaria cervi. As to the kind of experiment: Antifilarial activity against Setaria cervi microfilariae after 3 hrs.
The subject of series [7] is Setaria cervi. As to the kind of experiment: Antifilarial activity against Setaria cervi adult after 3 hrs by trypan blue exclusion assay. It is filed as functional, organism-based.
The subject of series [8] is Setaria cervi. As to the kind of experiment: Antifilarial activity against Setaria cervi microfilariae after 24 hrs by MTT assay. It is filed as functional. In a few lines:
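Bovine S. cervi microfilariae incubated with compounds (DMSO-dissolved) in RPMI-1640 + 10% FBS, 5% CO2, 24 h. Worms washed in PBS; ~1×10^3 suspended in 0.3 ml MTT 0.25 mg/ml, 37 °C 2 h in dark. Formazan dissolved in DMSO, absorbance at 595 nm. Percent inhibition computed; LC50 fitted; ≥4 repeats, mean ± SE.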

Series [9] relates to Setaria cervi. Kind of series: Induction of chromatin condensation in Setaria cervi microfilariae by Hoechst 33342 staining-based […] microscopic analysis. The class given is functional, organism-based. Summed up:
(§3)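 Treated mf washed in PBS (pH 7.2), fixed in paraformaldehyde and stained 5 min with 1 mg/mL Hoechst 33342. Mounted on poly-L-lysine slides and imaged by fluorescence microscopy at […].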

In series [10] the test system is Setaria cervi. Kind of series: Antifilarial activity against Setaria cervi adult after 24 hrs by MTT assay. It is filed as functional, organism-based. Summed up: as §2
Series [11] deals with Setaria cervi. Kind of series: Antifilarial activity against Setaria cervi microfilariae after 3 hrs by trypan blue exclusion assay. The class given is functional, organism-based. In a few lines:
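After treatment, the culture was mixed and 100 μL holding parasites moved into fresh medium and put back in the CO2 incubator. Viability read by trypan blue staining, dead worms blue. Viability % = live / total microfilariae.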

Series [12] concerns Setaria cervi. Kind of series: Induction of apoptosis in Setaria cervi adult form assessed as increase in EGL1 protein levels after 24 hrs by Western blot analysis. The class given is functional, organism-based. Summed up: (§4)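 Adult worms treated 24 h at 10, 50 and 100 μg/mL. Protein measured by Lowry; 100 μg run on 12.5% SDS-PAGE and blotted to PVDF. Blocked in 10% skim milk, anti-EGL-1, CED-3 or CED-9 overnight at 4 °C, then alkaline phosphatase secondary for 6 h. BCIP/NBT detection, GAPDH loading control, band densitometry.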
Background: Immunoblotting shows a protein as a band on a membrane.

For series [13], the system named is Setaria cervi. As to the kind of experiment: Induction of apoptosis in Setaria cervi microfilaria assessed as late apoptotic cells at 50 ug/ml after 6 hrs by Annexin V-FITC/propidium iodide staining-based flow cytometric analysis (reference value: 0.21%). The class given is functional.
Series [14] deals with Setaria cervi. Kind of series: Induction of apoptosis in Setaria cervi oocytes at 1 to 10 ug/ml after 6 hrs by Annexin V-FITC/propidium iodide staining-based fluorescence microscopic analysis. It is filed as functional, organism-based. In a few lines: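 Oocytes taken from gravid S. cervi females, cultured in RPMI-1640 with FBS and treated at 1 and 10 μg/mL. Washed, suspended in PBS (50 mM, pH 7.2), spun at 7500 rpm for 5 min, stained with Annexin V-FITC/PI. Imaged by inverted fluorescence microscope.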

Series [15] deals with Setaria cervi. As to the kind of experiment: Induction of apoptosis in Setaria cervi microfilaria assessed as early apoptotic cells at 50 ug/ml after 6 hrs by Annexin V-FITC/propidium iodide staining-based flow cytometric analysis (reference value: 2.11%). The class given is functional.
The subject of series [16] is Setaria cervi. Kind of series: Induction of apoptosis in Setaria cervi oocytes assessed as necrotic cells at 50 ug/ml after 6 hrs by Annexin V-FITC/propidium iodide staining-based flow cytometric analysis (reference value: 1.14%). The class given is functional. In general terms: In flow cytometry, cells or beads pass a laser one at a time.
Series [17] has as its system Setaria cervi. Kind of series: Induction of apoptosis in Setaria cervi microfilariae at 1 to 5 ug/ml by acridine orange/ethidium bromide staining-based fluorescence microscopic analysis. The class given is functional, organism-based. Summed up: (§5)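 Treated mf or oocytes stained with AO and EtBr mixed 1:1 (from […] stocks in 0.1 M PBS). Viewed under fluorescence microscope on glass slides; orange EtBr signal marks lost membrane integrity.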

Series [18] relates to Setaria cervi. As to the kind of experiment: Induction of apoptosis in Setaria cervi oocytes assessed as viable cells at 50 ug/ml after 6 hrs by Annexin V-FITC/propidium iodide staining-based flow cytometric analysis (reference value: 90.03%). It is filed as functional.
Series [19] concerns Setaria cervi. As to the kind of experiment: Induction of chromatin condensation in Setaria cervi microfilariae at 5 ug/ml after 3 hrs by Hoechst 33342 staining-based […] microscopic analysis. The class given is functional, organism-based. Summed up: as §3
In series [20] the test system is Setaria cervi. As to the kind of experiment: Induction of apoptosis in Setaria cervi oocytes assessed as late apoptotic cells at 50 ug/ml after 6 hrs by Annexin V-FITC/propidium iodide staining-based flow cytometric analysis (reference value: 0.64%). It is filed as functional.
Series [21] concerns Setaria cervi. As to the kind of experiment: Induction of apoptosis in Setaria cervi oocytes assessed as early apoptotic cells at 50 ug/ml after 6 hrs by Annexin V-FITC/propidium iodide staining-based flow cytometric analysis (reference value: 8.19%). The class given is functional.
For series [22], the system named is Setaria cervi. Kind of series: Induction of apoptosis in Setaria cervi adult form assessed as increase in CED3 protein levels after 24 hrs by Western blot analysis. It is filed as functional, organism-based. In a few lines: as §4
The test system of series [23] is Setaria cervi. Kind of series: Induction of reactive oxygen species generation in Setaria cervi adult form at 1 to 10 uM by NBT assay. It is filed as functional, organism-based. Summed up: as §1
Series [24] concerns Setaria cervi. Kind of series: Induction of apoptosis in Setaria cervi oocytes at 1 to 5 ug/ml by acridine orange/ethidium bromide staining-based fluorescence microscopic analysis. It is filed as functional, organism-based. In a few lines:
as §5

Series [25] concerns Setaria cervi. As to the kind of experiment: Induction of apoptosis in Setaria cervi microfilaria assessed as necrotic cells at 50 ug/ml after 6 hrs by Annexin V-FITC/propidium iodide staining-based flow cytometric analysis (reference value: 0.02%). It is filed as functional.
For series [26], the system named is Setaria cervi. As to the kind of experiment: Induction of apoptosis in Setaria cervi microfilaria assessed as viable cells at 50 ug/ml after 6 hrs by Annexin V-FITC/propidium iodide staining-based flow cytometric analysis (reference value: 97.66%). It is filed as functional.
In series [27] the test system is Setaria cervi. As to the kind of experiment: Induction of apoptosis in Setaria cervi adult form assessed as decrease in CED9 protein levels after 24 hrs by Western blot analysis. It is filed as functional, organism-based. Summed up:
as §4

Broadly, the IC50 is the concentration that inhibits the measured activity by half. For orientation: MIC means the lowest concentration that inhibits growth of the organism. One may read the LC50 as the concentration lethal to half of the exposed cells or organisms. Read a high LC50 as a less lethal substance. Consider `S=C(SSc1ncccn1)N1CCCCC1`, for which the result with Setaria cervi [1], in the series on Setaria cervi [3], with Setaria cervi [4] and in the series with Setaria cervi [9] was Active. Further, the selectivity ratio in [2] was 5. For the same compound, the IC50 in the series with WI-38 turned out to be 10.6 µg/mL (≈ 39.1 µM); in the series on Setaria cervi [5] it was 4.75 µg/mL (≈ 17.5 µM); in the series with Setaria cervi [6], 4.75 µg/mL (≈ 17.5 µM). In the series with Setaria cervi [5], the MIC was determined as 2.39 µg/mL (≈ 8.81 µM). In addition, the Activity result in the series with Setaria cervi [7], in the series with Setaria cervi [8], in the series with Setaria cervi [10] and in the series on Setaria cervi [11] was “Dose-dependent effect” each time. In addition, in the series with Setaria cervi [8], the LC50 worked out at 5.1 µg/mL (≈ 18.8 µM).
In the case of `COc1ccc(SSC(=S)N2CCCCC2)cc1`, the result in the series on Setaria cervi [3], in the series with Setaria cervi [4] and in the series with Setaria cervi [9] was Active. Moreover, the IC50 in the series with Setaria cervi [5] and in the series on Setaria cervi [6] was 4.61 µg/mL (≈ 15.4 µM) each time. The minimum inhibitory concentration (MIC) in the series on Setaria cervi [5] was 2.3 µg/mL (≈ 7.68 µM). The Activity entry in the series on Setaria cervi [7], in the series with Setaria cervi [8], in the series on Setaria cervi [10] and in the series on Setaria cervi [11] was “Dose-dependent effect” throughout. This compound also gave an LC50 in the series on Setaria cervi [8] of 6.94 µg/mL (≈ 23.2 µM).
Turning to `S=C(SSc1ncccn1)N1CCOCC1`, the result in the series on Setaria cervi [3], in the series with Setaria cervi [4] and in the series with Setaria cervi [9] was Active. Also, the IC50 in the series with Setaria cervi [5] and in the series with Setaria cervi [6] was 5.5 µg/mL (≈ 20.1 µM) in each case. Also, the MIC with Setaria cervi [5] was 0.97 µg/mL (≈ 3.55 µM). For the same compound, the Activity entry with Setaria cervi [7], with Setaria cervi [8], with Setaria cervi [10] and with Setaria cervi [11] was “Dose-dependent effect” each time. The compound also returned an LC50 in the series with Setaria cervi [8] of 6.17 µg/mL (≈ 22.6 µM).
Regarding `Cc1ccc(SSC(=S)N2CCCCC2)cc1`, the Activity entry was “Dose-dependent effect” in the series with Setaria cervi [12]; 15.82% with Setaria cervi [13]; “Dose-dependent effect” in the series with Setaria cervi [14]; 15.6% with Setaria cervi [15]; 4.47% in the series on Setaria cervi [16]; “Dose-dependent effect” in the series on Setaria cervi [17]. For the same compound, the Activity is 70.84% with Setaria cervi [18]; 11.3% in the series on Setaria cervi [20]; 13.3% with Setaria cervi [21]; “Dose-dependent effect” in the series with Setaria cervi [7]; “Dose-dependent effect” with Setaria cervi [22]; “Dose-dependent effect” in the series on Setaria cervi [24]. Further, the Activity in the series on Setaria cervi [25] was 0.01%; in the series with Setaria cervi [8] it was “Dose-dependent effect”; in the series on Setaria cervi [26], 68.55%; with Setaria cervi [10], “Dose-dependent effect”; in the series with Setaria cervi [27], “Dose-dependent effect”; with Setaria cervi [11], “Dose-dependent effect”. Also, the outcome with Setaria cervi [1], in the series on Setaria cervi [3], in the series on Setaria cervi [4], in the series on Setaria cervi [19] and with Setaria cervi [23] was Active. Besides, the selectivity ratio in series [2] stood at 25. In addition, the IC50 came to 19.8 µg/mL (≈ 70 µM) with WI-38, 0.708 µg/mL (≈ 2.5 µM) with Setaria cervi [5] and 0.708 µg/mL (≈ 2.5 µM) in the series with Setaria cervi [6]. Moreover, the minimum inhibitory concentration (MIC) in the series with Setaria cervi [5] came out at 0.358 µg/mL (≈ 1.26 µM). For the same compound, the LC50 with Setaria cervi [8] was found to be 3.89 µg/mL (≈ 13.7 µM).
On to `S=C(SSc1cccc2ccccc12)N1CCCCC1`, for which the outcome in the series on Setaria cervi [1], with Setaria cervi [3], in the series on Setaria cervi [4] and in the series on Setaria cervi [9] was Active. Also, the IC50 in the series with Setaria cervi [5] and in the series on Setaria cervi [6] was 2.15 µg/mL (≈ 6.73 µM) each time. Besides, the minimal inhibitory concentration (MIC) with Setaria cervi [5] came to 0.583 µg/mL (≈ 1.82 µM). For the same compound, the Activity result with Setaria cervi [7], with Setaria cervi [8], with Setaria cervi [10] and in the series with Setaria cervi [11] was “Dose-dependent effect” each time. In the series on Setaria cervi [8], this compound gave an LC50 of 6.49 µg/mL (≈ 20.3 µM).
